Measured values as given in article PMC4455950 (Journal of the American Chemical Society, 2008).
Entries after “also recorded” stand apart in the source; their conditions may differ. Like-named read-outs stand apart in the source and are kept apart here.

What was measured:
[1] = target: T1, mCD1d:Ig fusion protein (dimeric CD1d) (Mus musculus, UniProt P11609); assay: Competitive binding assay on microarray; conditions: for binding with CD1d stronger than α-GalCer: relative to α-GalCer
T1 sequence (P11609 22-305 limits assumed): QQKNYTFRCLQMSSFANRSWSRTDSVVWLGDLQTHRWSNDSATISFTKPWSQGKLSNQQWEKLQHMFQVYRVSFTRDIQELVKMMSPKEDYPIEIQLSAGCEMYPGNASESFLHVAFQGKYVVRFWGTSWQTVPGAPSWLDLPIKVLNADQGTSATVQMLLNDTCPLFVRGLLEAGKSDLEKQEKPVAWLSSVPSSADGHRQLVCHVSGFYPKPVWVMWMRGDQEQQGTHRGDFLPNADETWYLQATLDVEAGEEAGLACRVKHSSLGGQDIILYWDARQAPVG
T1 sequence (P01887 21-119 partner): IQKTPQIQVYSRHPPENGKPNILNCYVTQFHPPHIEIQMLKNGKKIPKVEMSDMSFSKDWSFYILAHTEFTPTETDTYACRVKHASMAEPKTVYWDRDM
Method in brief: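 Glass slides carry a covalently attached amine-linked α-GalCer analogue printed at 100 μM. Test compound (400 to 0.1 μM, 1.0% DMSO) is preincubated with dimeric mCD1d:Ig (500 nM) for 5–8 h. Mixture goes on slides 1 h at room temperature, humidified. Detection uses precomplexed biotinylated rat anti-mCD1d (20 μg/mL) plus Cy3-streptavidin (10 μg/mL), 1 h, then a 595 nm scan. Ki is fitted to a competitive surface-binding equation.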

[2] = system: human Vα24+ NKT cell line cocultured with Hela cells transfected with human CD1d; assay: Cytokine secretion assay using human NKT cell lines; format: cell-based; conditions: for IFN-γ secretion normalized to α-GalCer / IL-4 secretion normalized to α-GalCer: 10 ng/mL glycolipid, 24 h, ELISA, relative to α-GalCer = 1.00; for IFN-γ/IL-4 ratio: IFN-γ ratio/IL-4 ratio, normalized to α-GalCer
Method in brief: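 Vα24+ NKT lines come from bead-isolated leukopak T cells. They were expanded 10 days on irradiated (3000 rads) CD14-derived immature DCs with 100 ng/mL α-GalCer and 10 IU/mL IL-2. Assay: 20 000 NKT cells plus 2 × 10^4 irradiated (10 000 rads) human CD1d-transfected HeLa cells, 10 ng/mL test compound, 24 h. Supernatant IFN-γ or IL-4 by ELISA, normalised to α-GalCer; triplicate, mean ± SD.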

CD1d [3] = conditions: read-out: dissociation constant from IEF; cited from earlier work
CD1d [4] = conditions: read-out: dissociation constant from ITC; cited from earlier work

| Structure (SMILES) | binding with CD1d stronger than α-GalCer [1] | IFN-γ secretion normalized to α-GalCer [2] | IL-4 secretion normalized to α-GalCer [2] | IFN-γ/IL-4 ratio [2] | binding enhancement compared with parent compound 13 ([1]; relative to compound 13) | IFN-γ production (in words) [2] | binding to CD1d (in words) [1] | Ki [1] [µM] | Ki versus KD,surf (fold) ([1]; solution Ki compared with KD,surf of surface α-GalCer) | Kd (CD1d [3]) [µM] | Kd (CD1d [4]) [µM] |
| --- | --- | --- | --- | --- | --- | --- | --- | --- | --- | --- | --- |
| CCCCCCCCCCCCCCC(O)C(O)C(COC1OC(CO)C(O)C(O)C1O)NC(=O)CCCCCCCc1ccccc1 (centres unmarked) [Compound 13] | approximately 1 order of magnitude | 1.80 ± 0.15 | 0.87 ± 0.27 | 2.07 ± 0.26 | – | – | – | – | – | – | – |
| CCCCCCCCCCCCCCC(O)C(O)C(COC1OC(CO)C(O)C(O)C1O)NC(=O)CCCCCCCc1ccc(F)cc1 (centres unmarked) [Compound 18] | 2 order of magnitude | 2.39 ± 0.13 | 0.80 ± 0.09 | 3.00 ± 0.16 | approximately 1 order of magnitude | highest IFN-γ cytokine production; also recorded: highest IFN-γ secretion | – | – | – | – | – |
| CCCCCCCCCCCCCC[C@@H](O)[C@@H](O)[C@H](CO[C@H]1O[C@H](CO)[C@H](O)[C@H](O)[C@H]1O)NC(=O)CCCCCCCc1ccc(OC)cc1 [Compound 19] | – | 2.25 ± 0.06 | 0.79 ± 0.06 | 2.85 ± 0.10 | – | highest IFN-γ cytokine production | – | – | – | – | – |
| CCCCCCCCCCCCCC[C@@H](O)[C@@H](O)[C@H](CO[C@H]1O[C@H](CO)[C@H](O)[C@H](O)[C@H]1O)NC(=O)CCCCCCCc1ccc(C(F)(F)F)cc1 [Compound 20] | – | 1.43 ± 0.07 | 0.76 ± 0.08 | 1.88 ± 0.08 | – | – | – | – | – | – | – |
| CCCCCCCCCCCCCC[C@@H](O)[C@@H](O)[C@H](CO[C@H]1O[C@H](CO)[C@H](O)[C@H](O)[C@H]1O)NC(=O)CCCCCCCCCCc1ccc(-c2ccccc2)cc1 [Compound 25] | – | 0.33 ± 0.001 | 0.61 ± 0.06 | 0.55 ± 0.04 | – | less IFN-γ production | lower binding activity | – | – | – | – |
| CCCCCCCCCCCCCCCCCCCCCCCCCC(=O)N[C@@H](CO[C@H]1O[C@H](CO)[C@H](O)[C@H](O)[C@H]1O)[C@H](O)[C@H](O)CCCCCCCCCCCCCC [α-GalCer, α-galactosylceramide, reference compound] | – | 1.00 | 1.00 | 1.00 | – | – | – | 16 ± 2.1 | 30–140 fold | 5.9 | 9.7 |
